High-throughput results (PubChem BioAssay)
Calb FLC – affects C. albicans growth with fluconazole; C. albicans CaCi-2 (fluconazole-resistant clinical isolate) + fluconazole, Alamar Blue growth, 48 h; actives 0.57% (n = 300,000); growth inhibition, % (test concentration not listed);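 active = growth inhibition above about 58% in most replicates, limit read from the data, passing the limit was not always enough; inconclusive = exactly half the replicates above a set limit; inactive = most replicates below a set limit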;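 note: all wells also contain fluconazole at 8 µg/ml as a sub-toxic cotreatment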
Ins promoter up – MIN6 insulin promoter up-regulation; MIN6 insulin promoter-GFP reporter, high-content imaging; stronger effect = higher value; z-score at 5 µM; actives 0.3% (n = 190,000); AID 1625;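 active = z-score above 3 at 5 µM with at least 500 cells counted in the well; inconclusive = wells under 500 cells, flagged as cytotoxic or low count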
SR-BI DiI inh – inhibitors of mouse SR-BI mediated HDL lipid uptake; Q61009; ldlA[mSR-BI] CHO cells, DiI-HDL uptake fluorescence, 3 h; inhibition, % at 12.5 µM; actives 0.96% (n = 320,000); AID 488896;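 active = mean replicate inhibition of at least 70% and a set share of replicates each scoring 70 or more; inconclusive = meets just one of the two criteria; inactive = fails both criteria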
beta cell repl – inducers of beta-cell replication in MIN6 cells; MIN6 cells proliferation, ATPlite luminescence, 48 h; cells starved in 0.2% serum; 100% = growth in 10% serum; proliferation, % at 10 µM; actives 0.29% (n = 330,000);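 active = compounds whose signal lies at least 3.5 SD above the mean of all wells on their plate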
SR-BI uptake up – enhances SR-BI lipid uptake from DiI-HDL; CHO ldlA[mSR-BI] cells, DiI-HDL uptake fluorescence, 3 h; 100 = double the neutral-control signal; activation, % at 12.5 µM; actives 0.096% (n = 320,000);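 active = mean replicate activation of at least 60% and every replicate at or above 60%; inconclusive = mean or all-replicate condition met, but not both; inactive = mean below 60% and not all replicates reaching 60%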
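Test system: SR-BI-overexpressing, LDLR-lacking CHO cells. Measured by: DiI fluorescence, bottom read. Medium: Ham's F12 with 0.5% BSA, HEPES 25 mM, pH 7.4. Timing: 3 h uptake period with compound, 37 °C.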
HTR2A ag – mouse HTR2A agonism via beta-arrestin recruitment | P35363 | activation, % at 7.6 µM | AID 624169 | actives 0.66% (n = 360,000) | CHO-K1 mHTR2A beta-arrestin complementation, luminescence; percent of 30 µM serotonin response;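 active = activation above a run cutoff, the mean activation of all tested compounds plus 3 SD, cut at about 14% in these data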
Target sequence (P35363 whole entry, looked up): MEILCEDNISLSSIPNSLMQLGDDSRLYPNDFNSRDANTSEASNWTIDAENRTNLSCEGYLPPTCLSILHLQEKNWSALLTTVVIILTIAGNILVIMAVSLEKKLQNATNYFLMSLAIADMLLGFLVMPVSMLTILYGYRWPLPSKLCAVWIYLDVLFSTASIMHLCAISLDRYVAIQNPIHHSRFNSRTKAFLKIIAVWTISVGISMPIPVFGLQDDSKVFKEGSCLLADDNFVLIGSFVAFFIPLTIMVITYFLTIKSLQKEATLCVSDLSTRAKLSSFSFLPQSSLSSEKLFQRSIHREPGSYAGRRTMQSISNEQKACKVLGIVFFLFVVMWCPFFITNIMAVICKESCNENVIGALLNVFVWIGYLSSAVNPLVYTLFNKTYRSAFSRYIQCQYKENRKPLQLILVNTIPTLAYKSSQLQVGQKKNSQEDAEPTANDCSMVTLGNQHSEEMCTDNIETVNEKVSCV
Numbers stand for hits; i = inactive; ? = inconclusive; nt = not tested or not shown; ! = not active in a repeat. An excerpt weighted towards active compounds, which were near 2.4% of everything screened.

SMILES	Calb FLC	Ins promoter up	SR-BI DiI inh	beta cell repl	SR-BI uptake up	HTR2A ag
C=CCOC(=O)/C=C/C(=O)NC(N)=O	i	i	i	11.1	i	i
Cc1ccc(CNC(=O)CSCc2cccc(F)c2)cc1	93.9	nt	i	i	i	i
COc1ccc(N(CCN2C(=O)c3ccccc3C2=O)C(=O)c2cccc([N+](=O)[O-])c2)cc1	i	3.09	i	i	i	i
CC(=O)c1c(C)[nH]c(C(=O)Nc2cc(C)cc(C)c2)c1C	i	i	83	i	i	i
O=C(COc1ccc(C(=O)c2ccccc2)cc1)NC1CCCCC1	i	i	i	i	69	i
COCc1cc(CNC(=O)C2CCC(=O)N(Cc3ccccc3OC)C2)[nH]n1 (configuration not stated)	i	nt	i	i	i	i
CCn1c(SCC(=O)Nc2ccc(C)cc2)nnc1-c1ccc(O)cc1	?	i	i	i	i	i
CCCN(CC(=O)Nc1ccccc1C)C(=O)c1ccc(NC2CC2)c([N+](=O)[O-])c1	i	nt	i	i	i	i
COCCN(C(=O)Nc1ccc(OC)cc1)c1nc2ccccc2s1	i	nt	i	i	i	i
CCOC(=O)c1c(NC(=S)Nc2cccc(C)c2)sc2c1CC(C)(C)SC2	i	i	86.9	i	i	i
Cc1noc(C)c1C(=O)N1CCN(c2ccc(OCc3ccccc3)cc2)CC1	i	i	i	i	i	i
CCOC(=O)[C@]12CCC=C1N(Cc1ccccc1)C(=O)[C@H](CC(=O)NCc1cccc(C(F)(F)F)c1)C2	nt	nt	nt	nt	nt	i
CC(Nc1cc(C)cc(C)c1)=[N+](C)CCNS(=O)(=O)c1ccc(Cl)cc1	i	nt	i	i	i	i
CCN(CC)c1ccc(S(=O)(=O)N2CCOCC2)cc1NC(=O)COC(=O)C1=COCCO1	nt	nt	i	nt	i	i
CCCCNC(=O)c1nc(C2CCN(S(=O)(=O)c3ccc(S(C)(=O)=O)cc3)CC2)oc1-c1ccccc1	nt	nt	nt	nt	nt	i
CCOC(=O)/C(=N\Nc1ccc(Cl)cc1)c1csc(Nc2ccccc2)n1	i	i	110	i	i	i
C[C@H](CO)N1C[C@H](C)[C@@H](CN(C)S(=O)(=O)c2ccc(F)cc2)Oc2ccc(NC(=O)Nc3ccc(C(F)(F)F)cc3)cc2C1=O	nt	nt	i	i	i	i
CCc1ccc(/C(C)=N\Nc2ccc([N+](=O)[O-])cc2)cc1	129	i	i	i	i	i
Cc1[nH]c2ccc(C(=O)Nc3ccncc3)cc2c1C	i	nt	nt	i	nt	i
NC(=S)N/N=C1\CCOc2ccc(Cl)cc21	i	i	73	i	i	i
COc1ccc(C(=O)Nc2ccc(N3CCN(C(=O)c4cccs4)CC3)cc2)cc1Br	i	nt	72	i	i	i
CCN1/C(=C/C=C/c2oc3ccc(-c4ccccc4)cc3[n+]2CC)Oc2ccc(-c3ccccc3)cc21	75.2	?	i	i	i	i
FC(F)(F)c1ccccc1NC(=S)N1CCCCCC1	i	nt	i	i	i	i
NC(=S)N/N=C/c1ccc(-c2ccc([N+](=O)[O-])cc2)o1	i	i	71.2	i	i	i
CCOC(=O)c1csc(NC(=O)c2ccc(OCC)cc2)n1	i	i	i	i	i	i
SMILES	Calb FLC	Ins promoter up	SR-BI DiI inh	beta cell repl	SR-BI uptake up	HTR2A ag
CN(Cc1ccc(Cl)c(Cl)c1)C(=O)C1CSC2(C)CCC(=O)N12 (configuration not stated)	nt	nt	i	i	i	i
O=C(/C=C/c1ccncc1)c1ccc2c(c1)OCCO2	67	i	i	i	i	i
COc1ccc(NC(=O)c2ccc(CNc3c(NC4CCCCC4)c(=O)c3=O)cc2)cc1OC	i	i	78!	i	i	i
CCCCN1C[C@H](COC(=O)CCC)Oc2cccc(F)c2S1(=O)=O	nt	nt	i	nt	i	i
C=CCN1C(=O)/C(=C2/Sc3ccccc3N2CC)SC1=S	i	nt	i	i	i	i
C=CCc1cc(OC)ccc1OCCCCn1cncn1	i	nt	i	i	i	i
CN(C)S(=O)(=O)c1cccc(NC(=O)CCc2nc3cc(S(=O)(=O)N4CCOCC4)ccc3n2C)c1	i	nt	i	i	i	i
CSc1ncccc1C(=O)Nc1nc2ccc(Oc3ccccc3)cc2s1	i	i	i	i	i	i
CCc1nc2ccc(C(=O)NCCCN3CCCC3=O)cn2c1N(C)C(=O)c1cccc(OC)c1	nt	nt	nt	nt	nt	i
CCOc1ccc(-n2c(SCC(=O)Nc3cc(OC)c([N+](=O)[O-])cc3C)nc3ccccc32)cc1	i	i	82	i	i	i
NC(=S)N/N=C/c1ccc(-c2cc(Cl)ccc2Cl)o1	92.5	i	98.8	i	i	i
CC(C)NC(=O)c1cc(-c2cccs2)nc2ccccc12	i	nt	i	i	i	i
C/C(=N\Nc1ncc(Cl)cc1Cl)c1ccc(C#N)cc1	i	i	i	i	i	i
CCOC(=O)C1=C(C)NC(=S)NC1c1ccc(OCC(=O)N2CCCCC2)cc1 (configuration not stated)	i	nt	73	i	i	i
CC(C)[C@H](NC(=O)c1ccccc1Cl)C(=O)OCC(=O)N1CCCCC1	nt	nt	i	i	i	i
O=C(Nc1ccc(Cl)cc1)Nc1ccc(N2CCCC2)c(S(=O)(=O)Nc2ccccc2Cl)c1	i	i	102	i	i	i
COCCCNC(=O)c1ccc(Cn2c(=O)c3ccccc3n(CC(=O)NCCc3ccc(OC)c(OC)c3)c2=O)cc1	i	i	81	i	i	i
Cc1cccc(C(=O)NC(=S)NNC(=O)Cc2ccccc2)c1	95	i	i	i	i	i
COc1cc2c(cc1OC)/C(=C/C(=O)c1ccc(OC)c([N+](=O)[O-])c1)NCC2	i	nt	85	i	i	i
O=C(Nc1cccc(S(=O)(=O)NC2=NCCCCC2)c1)c1cc(-c2ccccc2)nc2ccccc12	i	i	77	i	i	i
Cc1ccc(-c2sc(C(=O)NN)c(C)c2C#N)cc1	i	i	91.6	i	i	i
O=C(Nc1ccccc1N1CCCC1)C1CCN(S(=O)(=O)c2ccccc2C(F)(F)F)CC1	i	nt	i	i	i	i
Cc1ccc2c(c1)c1ccc3c(c1n2C)C(=O)C=CC3=O	nt	nt	71.2	i	i	i
COc1cccc(CN2CCc3ccc(NC(=O)CCc4ccc(C)cc4)cc3C2)c1O	i	nt	i	i	i	i
O=C(Nc1ccccc1F)c1ccc2ncsc2c1	105.3	nt	nt	i	nt	i
NC(=O)c1cccc(-c2cnc(N)c(C(=O)c3cccnc3)n2)c1	nt	nt	i	nt	i	i
CN(C)CCCNc1nc2cc(-c3ccc4c(ccn4C)c3)sc2c(=O)n1C	nt	nt	nt	nt	nt	i
COc1ccc(OC)c(-c2cc(C(=O)Nc3cc(C)n(Cc4ccc(Cl)cc4)n3)no2)c1	i	i	89	i	i	i
